This passage reports Ki results from ChEMBL document CHEMBL1126667, “CCK-B agonist or antagonist activities of structurally hindered and peptidase-resistant Boc-CCK4 derivatives” (J Med Chem, 1993).

Each structure is given as a SMILES string. Non-standard residues stand in square brackets, D forms with d. Residues, ends and D or L forms follow the SMILES beside them. *: point of attachment. NMe1Nal = CN[C@@H](Cc1cccc2ccccc12)C(=O)O; NMeW = CN[C@@H](Cc1c[nH]c2ccccc12)C(=O)O; 1Nal = N[C@@H](Cc1cccc2ccccc12)C(=O)O; 2Nal = N[C@@H](Cc1ccc2ccccc2c1)C(=O)O; Chg = N[C@H](C(=O)O)C1CCCCC1; Phg = N[C@H](C(=O)O)c1ccccc1; Nle = CCCC[C@H](N)C(=O)O; OtBu = CC(C)(C)O*

Common to all, as to format: cell membranes
Assay [1] concerns the target T1, Cholecystokinin receptor type A (Cavia porcellus, UniProt Q63931).
T1 sequence (Q63931 whole entry): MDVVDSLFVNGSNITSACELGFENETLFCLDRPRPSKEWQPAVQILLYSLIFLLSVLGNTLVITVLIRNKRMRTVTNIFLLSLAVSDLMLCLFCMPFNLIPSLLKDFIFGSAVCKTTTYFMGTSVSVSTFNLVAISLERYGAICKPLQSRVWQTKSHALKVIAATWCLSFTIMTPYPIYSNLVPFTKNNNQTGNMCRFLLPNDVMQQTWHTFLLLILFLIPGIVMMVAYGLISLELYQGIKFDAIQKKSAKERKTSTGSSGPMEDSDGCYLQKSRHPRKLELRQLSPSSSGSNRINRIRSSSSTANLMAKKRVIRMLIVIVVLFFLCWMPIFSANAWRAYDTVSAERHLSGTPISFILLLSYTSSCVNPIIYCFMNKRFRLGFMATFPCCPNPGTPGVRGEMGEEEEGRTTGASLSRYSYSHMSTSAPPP
Briefly: Affinity of compound on binding of [3H]pCCK-8 to the cholecystokinin type A receptor in guinea pig pancreatic membrane. The procedure, abridged:
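Competition binding on guinea pig pancreatic membranes (0.2 mg protein/mL) using [3H]pCCK8 at 0.2 nM. Nonspecific binding defined with 1 μM CCK8. Reaction stopped by filtration over BSA-precoated GF/B filters and counted. KI derived by Cheng-Prusoff.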

Assay [2] has as its target T1, Cholecystokinin receptor type A. Briefly: Displacement of [3H]-pCCK-8 from cholecystokinin-A receptor in guinea pig pancreatic membrane. In outline: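 Competition binding on guinea pig pancreatic membranes (0.2 mg protein/mL) using [3H]pCCK8 at 0.2 nM. Reaction stopped by filtration over BSA-precoated GF/B filters and counted. KI derived by Cheng-Prusoff.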
For assay [3], the target named is T2, Gastrin/cholecystokinin type B receptor (Rattus norvegicus, UniProt P30553).
T2 sequence (P30553 whole entry): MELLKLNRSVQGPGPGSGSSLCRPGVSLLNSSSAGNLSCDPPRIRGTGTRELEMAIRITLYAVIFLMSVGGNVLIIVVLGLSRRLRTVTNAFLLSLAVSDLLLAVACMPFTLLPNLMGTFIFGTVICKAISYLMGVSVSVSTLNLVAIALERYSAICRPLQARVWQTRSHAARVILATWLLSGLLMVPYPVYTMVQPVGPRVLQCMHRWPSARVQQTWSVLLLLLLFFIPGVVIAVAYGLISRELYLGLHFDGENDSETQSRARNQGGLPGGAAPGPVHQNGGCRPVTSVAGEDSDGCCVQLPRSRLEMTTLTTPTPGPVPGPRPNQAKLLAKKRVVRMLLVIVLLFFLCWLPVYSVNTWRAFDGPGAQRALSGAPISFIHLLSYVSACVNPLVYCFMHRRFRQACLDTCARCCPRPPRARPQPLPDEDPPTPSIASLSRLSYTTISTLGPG
Briefly: Affinity of compound on binding of [3H]pCCK-8 to the cholecystokinin type B receptor in rat brain membrane. The procedure, abridged: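 Brain membranes (0.6 mg protein/mL; rat or guinea pig) incubated with 0.2 nM [3H]pCCK8 in 50 mM Tris-HCl pH 7.4, 5 mM MgCl2, 0.2 mg/mL bacitracin, 60 min at 25 °C. Filtered on BSA-precoated GF/B filters and counted. KI by Cheng-Prusoff; mean ± SEM of three experiments, each in triplicate.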

`CN(C(=O)[C@H](Cc1ccccc1)NC(=O)[C@H](CC(=O)O)NC(=O)[C@@H](N)Cc1ccccc1)[C@@H](Cc1c[nH]c2ccccc12)C(=O)OC(C)(C)C` displayed a Ki in assay [1] of 3200 nM.
In turn, `CN(C(=O)[C@H](Cc1ccccc1)NC(=O)[C@H](CC(=O)O)NC(=O)[C@@H](N)Cc1ccccc1)[C@H](Cc1c[nH]c2ccccc12)C(=O)OC(C)(C)C` yielded a Ki in assay [1] of 8000 nM.
The compound `CCCC[C@H](NC(=O)[C@H](CC(=O)O)NC(=O)[C@@H](N)Cc1cccc2ccccc12)C(=O)N(C)[C@@H](Cc1c[nH]c2ccccc12)C(=O)OC(C)(C)C` came in with a Ki in assay [2] of 1200 nM.
`CN(C)[C@@H](Cc1cccc2ccccc12)C(=O)N[C@@H](CC(=O)O)C(=O)N[C@H](C(=O)N[C@@H](Cc1c[nH]c2ccccc12)C(=O)OC(C)(C)C)C1CCCCC1` yielded a Ki in assay [2] of 5400 nM.
On to `CN(C)[C@@H](Cc1cccc2ccccc12)C(=O)N[C@@H](CC(=O)O)C(=O)N[C@H](C(=O)N[C@@H](Cc1c[nH]c2ccccc12)C(=O)OC(C)(C)C)c1ccccc1`, for which the Ki in assay [3] came out at 51 nM; in assay [2], 1000 nM.
In assay [2], `CCCC[C@H](NC(=O)[C@H](CC(=O)O)NC(=O)[C@H](Cc1cccc2ccccc12)N(C)C)C(=O)N(C)[C@@H](Cc1c[nH]c2ccccc12)C(=O)OC(C)(C)C` had a Ki of 520 nM.
For the compound `CCCC[C@H](NC(=O)[C@H](CC(=O)O)NC(=O)[C@@H](N)Cc1cccc2ccccc12)C(=O)N(C)[C@H](Cc1c[nH]c2ccccc12)C(=O)OC(C)(C)C`, the affinity in assay [2] corresponds to a Ki of 6300 nM.
The same measure, in the same setting: under `CCCC[C@H](NC(=O)[C@H](CC(=O)O)NC(=O)[C@@H](N)Cc1ccccc1)C(=O)N(C)[C@@H](Cc1c[nH]c2ccccc12)C(=O)OC(C)(C)C` (H-FD[Nle][NMeW]-OtBu) stands greater than 5000 nM.
With `CC(C)(C)OC(=O)[C@H](Cc1c[nH]c2ccccc12)NC(=O)[C@H](Cc1ccccc1)NC(=O)[C@H](CC(=O)O)NC(=O)[C@@H](N)Cc1cccc2ccccc12` (H-[1Nal]DFW-OtBu), in assay [2], the Ki turned out to be 2400 nM.
For the compound `CN(C(=O)[C@H](Cc1ccccc1)NC(=O)[C@H](CC(=O)O)NC(=O)[C@@H](N)Cc1cccc2ccccc12)[C@@H](Cc1c[nH]c2ccccc12)C(=O)OC(C)(C)C` (H-[1Nal]DF[NMeW]-OtBu), the affinity in assay [2], expressed as Ki, was 3500 nM.
In assay [2], `CC(C)(C)OC(=O)[C@H](Cc1c[nH]c2ccccc12)NC(=O)[C@@H](NC(=O)[C@H](CC(=O)O)NC(=O)[C@@H](N)Cc1cccc2ccccc12)C1CCCCC1` (H-[1Nal]D[Chg]W-OtBu) registered a Ki of 1400 nM.
In assay [1], `CN(C(=O)[C@@H](NC(=O)[C@H](CC(=O)O)NC(=O)[C@@H](N)Cc1cccc2ccccc12)C1CCCCC1)[C@@H](Cc1c[nH]c2ccccc12)C(=O)OC(C)(C)C` (H-[1Nal]D[Chg][NMeW]-OtBu) registered a Ki of 2100 nM.
The compound `CC(C)(C)OC(=O)[C@H](Cc1c[nH]c2ccccc12)NC(=O)[C@@H](NC(=O)[C@H](CC(=O)O)NC(=O)[C@@H](N)Cc1cccc2ccccc12)c1ccccc1` (H-[1Nal]D[Phg]W-OtBu) registered a Ki in assay [2] of 990 nM.
Same read-out and setting: next, `CN(C(=O)[C@@H](NC(=O)[C@H](CC(=O)O)NC(=O)[C@@H](N)Cc1cccc2ccccc12)c1ccccc1)[C@@H](Cc1c[nH]c2ccccc12)C(=O)OC(C)(C)C` (H-[1Nal]D[Phg][NMeW]-OtBu): 830 nM.
In the case of `CCCC[C@H](NC(=O)[C@H](CC(=O)O)NC(=O)[C@@H](N)Cc1ccc2ccccc2c1)C(=O)N(C)[C@@H](Cc1c[nH]c2ccccc12)C(=O)OC(C)(C)C` (H-[2Nal]D[Nle][NMeW]-OtBu), affinity in assay [2] was put at a Ki of 4200 nM.
`CCCC[C@H](NC(=O)[C@H](CC(=O)O)NC(=O)[C@H](Cc1cccc2ccccc12)NC)C(=O)N(C)[C@@H](Cc1c[nH]c2ccccc12)C(=O)OC(C)(C)C` (H-[NMe1Nal]D[Nle][NMeW]-OtBu) came in with a Ki in assay [2] of 1200 nM.
Compound `CCCC[C@H](NC(=O)[C@H](CC(=O)O)NC(=O)[C@@H](N)Cc1ccccc1)C(=O)N[C@H](Cc1c[nH]c2ccccc12)C(=O)OC(C)(C)C` (stereo in doubt; 13) came in with a Ki in assay [2] of 1100 nM.
